Screens: PubChem, The Scripps Research Institute Molecular Screening Center
In the library only some 0.74% were active in any assay of this set; here they are far more common.
Tn7 DDE FP = inhibitors of Tn7 peptide binding to fibrin DD(E), primary screen, biochemical, fluorescence polarization, human fibrin, Tn7 probe; 370,000 tested, 0.13% active; FP displacement of FITC-Tn7 peptide from fibrin DD(E); 0% = median of compound wells per plate; AID 720508, 2013; inhibition, % at 8.3 µM;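 active = inhibition above the mean of compounds falling within the control limits plus 3 SD of them, cut at about 14% in these data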
Target sequence (P02675 whole entry, looked up): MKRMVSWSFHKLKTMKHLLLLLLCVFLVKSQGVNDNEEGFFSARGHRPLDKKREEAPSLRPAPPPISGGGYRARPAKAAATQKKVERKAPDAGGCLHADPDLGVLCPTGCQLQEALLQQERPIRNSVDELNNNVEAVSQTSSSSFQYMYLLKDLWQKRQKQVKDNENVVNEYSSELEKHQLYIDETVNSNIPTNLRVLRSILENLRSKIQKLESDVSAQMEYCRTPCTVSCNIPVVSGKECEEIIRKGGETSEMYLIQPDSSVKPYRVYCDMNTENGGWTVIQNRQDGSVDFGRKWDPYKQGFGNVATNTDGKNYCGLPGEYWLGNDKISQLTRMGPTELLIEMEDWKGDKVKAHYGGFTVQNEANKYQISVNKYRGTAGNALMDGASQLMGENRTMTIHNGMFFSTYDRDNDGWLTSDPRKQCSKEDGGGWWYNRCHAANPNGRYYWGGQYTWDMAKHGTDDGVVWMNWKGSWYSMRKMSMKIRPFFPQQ
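Assay system: Fibrin-DD(E) protein isolated from polymerized human fibrin clots; read-out basis: percent inhibition; medium: Tris/NaCl/CaCl2 buffer, pH 7.8; signal: FP measurement; incubation: 10 min plus 3 h, room temperature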
ARFGAP1 inhibitor = inhibitors of rat ARFGAP1 GAP activity, primary screen, biochemical, fluorescence polarization, GDP tracer | ADP-ribosylation factor GTPase-activating protein 1 (Rattus norvegicus), Q62848 | Arfgap1-stimulated ARF1 GTP hydrolysis, GDP FP detection | inhibition, % at 16.5 µM | 360,000 tested, 0.26% active | AID 651572, 2012;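 active = inhibition above a per-plate limit, mean inhibition of low control wells plus 3 SD, cut at about 25% in these data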
Target sequence (Q62848 1-136 limits assumed): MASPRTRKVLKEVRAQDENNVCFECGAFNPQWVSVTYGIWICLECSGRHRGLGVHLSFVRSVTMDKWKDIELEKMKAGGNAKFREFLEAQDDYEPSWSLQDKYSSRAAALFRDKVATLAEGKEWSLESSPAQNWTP
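Material – truncated rat Arfgap1 GAP domain · Buffer or medium – HEPES-based buffer, pH 7.5 · Reagent – human ARF1(Δ1-17)-GTP substrate · Dosing – 16.5 µM single point, 1.26% DMSO · Schedule – GTP hydrolysis reaction 2 h at 25 °C · Technique – GDP detection by fluorescence polarization · Benchmarks – No-Arfgap1 wells (100%) versus DMSO full-reaction wells (0%) · Repeats – single replicate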
ASAP1 GAP inh = inhibitors of human ASAP1 ArfGAP activity, primary screen, biochemical, fluorescence polarization. inhibition, % at 16.5 µM. 360,000 tested, 0.19% active. Arf-GAP with SH3 domain, ANK repeat and PH domain-containing protein 1 (Homo sapiens), …. AID 624377, 2012. ASAP1-stimulated ARF1 GTP hydrolysis, GDP FP detection; in the data active = inhibition above about 25%
DDE Tn6 FP inh = inhibitors of Tn6 peptide binding to fibrin DD(E), primary screen, biochemical, fluorescence polarization, human fibrin, Tn6 probe; Fibrin DD(E) TRITC-Tn6 fluorescence polarization displacement; inhibition, % at 8.3 µM; 370,000 tested, 0.21% active;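 active = inhibition above a per-campaign cutoff: mean of compounds within control limits plus 3 SD, cut at about 15% in these data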
Tn7 DDE conf = inhibitors of Tn7 peptide binding to fibrin DD(E), confirmation, biochemical, fluorescence polarization, human fibrin, Tn7 probe; shares compounds with Tn7 DDE FP; FP displacement of TRITC-Tn7 peptide from DD(E); 0% set at plate's compound-well median; inhibition, % at 8.3 µM; 460 tested, 5% active;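 active = inhibition above the campaign cutoff, the mean of compounds within control limits plus 3 SD, cut at about 14% in these data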;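 also: displacers lower polarization since freed probe rises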
DDE Tn7 FP ctr = DD(E)-Tn7 binding inhibition, counter-screen; shares compounds with Tn7 DDE FP; fibrin DD(E), TRITC-Tn7 probe displacement, fluorescence polarization; inhibition, % at 8.3 µM; 460 tested, 3% active;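 active = inhibition above the cutoff, the mean of compounds lying between the control bounds plus 3 SD of those compounds, cut at about 17% in these data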
A number is an active result; i = inactive; nt = no result given.

SMILES	Tn7 DDE FP	ARFGAP1 inhibitor	ASAP1 GAP inh	DDE Tn6 FP inh	Tn7 DDE conf	DDE Tn7 FP ctr
CC1(C)CC(=O)C=C(Nc2ccccc2NC(=O)c2cccc(F)c2F)C1	i	nt	nt	i	nt	nt
O=C(NCc1cccnc1)O[C@H]1CC[C@@]23CCCN2C(=O)CCC[C@H]3C1	i	nt	nt	i	nt	nt
CCCCNc1ccc2c3c(cccc13)C(=O)N(CCCC)C2=O	47	i	i	i	i	19
CCCCNC(=O)C[C@H]1C[C@@]2(C(=O)OC)C(=C[C@H](C(C)(C)C)O[C@@H]2C)N(Cc2cccc3ccccc23)C1=O	i	nt	nt	i	nt	nt
CC(=O)Nc1ccc(NC(=O)COC(=O)c2ccc(S(=O)(=O)NCc3ccco3)cc2)cc1	i	i	i	i	nt	nt
O=C(NC(=S)NC1CCSC1=O)c1ccccc1Cl (stereo unspecified)	15	i	i	i	i	i
CC(C)CNC(=O)OCc1cn(Cc2ccccc2Cl)nn1	i	nt	nt	i	nt	nt
CCc1ccccc1NC(=S)NC1CC2CCC(C1)N2Cc1ccc(F)cc1 (stereo unspecified)	14	i	i	i	i	i
Cc1onc(-c2ccccc2Cl)c1C(=O)N1CCCC1	i	i	i	i	nt	nt
COc1cccc(NC(=O)COC(=O)c2ccc(S(=O)(=O)NCc3ccco3)cc2)c1	15	i	i	i	i	i
CC(=O)c1cc(-c2cc(C(=O)O)cc([N+](=O)[O-])c2)c(=O)n2c1CCC2	i	nt	nt	i	nt	nt
COc1cccc(N2C(N)=NC(N)=NC2(C)C)c1	i	i	i	i	nt	nt
O=C(c1ccc(=O)oc1)N1CCOCC1	i	i	i	i	nt	nt
COc1ccc2c(Cl)c(C(=O)N/N=C3\CCCC(=O)C3)sc2c1	32	i	i	i	i	i
CC(C)(C)c1cc(C(=O)N/N=C/c2ccc(F)cc2)n(-c2ccccc2)n1	14	i	i	i	i	i
CCOc1ccc(CCN2C(=S)N([C@@H](Cc3ccc(O)cc3)CN3CCC[C@@H]3CN3C(=S)NC[C@@H]3CC(C)C)C[C@@H]2CC(C)C)cc1	14	i	i	i	i	i
Cc1cc(-c2ccc(C(C)C)c(S(=O)(=O)Nc3ccccn3)c2)on1	18	i	i	i	i	i
Cc1ccc[n+](-c2nc([O-])sc2C=O)c1	25	i	i	i	i	i
O=C(NC(=S)Nc1ccc2c(c1)OCCO2)c1ccccc1F	i	i	i	i	nt	nt
Cn1c(=O)c(Nc2ccc(O)cc2)c2c3c(cccc31)C(=O)c1ccccc1-2	16	i	i	i	i	i
O=C(Nc1ccccc1)n1ccc2ccc(-c3ccc4cc[nH]c4c3)cc21	i	nt	nt	i	nt	nt
Cc1ccc(-n2c(Cc3cccs3)nnc2SCC(=O)Nc2cccc3ccccc23)cc1	i	nt	nt	i	nt	nt
O=C(N/N=C/c1sc(=O)[nH]c1-[n+]1ccc2ccccc2c1)c1ccccc1[O-]	20	i	i	i	i	i
CCOC(=O)[C@@]12CN(C(=O)OC(C)(C)C)CC=C1N(Cc1ccc(OC)cc1)C(=O)[C@H]2CC(=O)NCc1cccs1	i	nt	nt	i	nt	nt
O=C(CCCOc1ccc(Cl)cc1)N1CCCCCC1	14	i	i	i	i	i
SMILES	Tn7 DDE FP	ARFGAP1 inhibitor	ASAP1 GAP inh	DDE Tn6 FP inh	Tn7 DDE conf	DDE Tn7 FP ctr
O=C1CSc2ccc(C(=O)N3CCCC(C(=O)N4CCCN(Cc5ccccc5)CC4)C3)cc2N1 (stereo unspecified)	i	nt	nt	i	nt	nt
CC[C@H]1OC(=O)[C@H](C)[C@@H](O[C@H]2C[C@@](C)(OC)[C@@H](O)[C@H](C)O2)C(C)[C@@H](O[C@@H]2O[C@H](C)C[C@H](N(C)C)[C@H]2O)[C@](C)(O)C[C@@H](C)CN(C)[C@H](C)[C@@H](O)[C@]1(C)O (stereo partly specified)	14	nt	nt	i	i	i
COC(=O)C1CN(C2CCCC2)CCS(=O)(=O)N1Cc1ccccc1 (stereo unspecified)	16	nt	nt	i	i	i
Cc1cccc(Cn2cc(CN3CC(N(C)CCCOC(=O)c4cc(C)cc(C)c4)CS3(=O)=O)nn2)c1 (stereo unspecified)	i	nt	nt	i	nt	nt
CCCCOCCCNC(=S)Nc1ccc(S(=O)(=O)N2CCOCC2)cc1	i	i	i	i	nt	nt
Cc1cc2nc3c(=O)n(C4CCCCC4)c(=O)[nH]c3nc2cc1N	25	i	i	i	17	i
CCCCNC(=S)N(C)/N=C/c1ccccc1C(=O)O	14	i	i	i	i	i
CCCN1C(=O)c2cccc3c(N4CCCCC4)ccc(c23)C1=O	16	i	i	i	i	i
COc1ccc(/C=C/c2cc(C(=O)O)c3ccccc3n2)cc1	38	i	i	i	i	i
Cc1cc(NC(=O)NC(=O)c2ccccc2NC(=O)CN)ccc1Oc1ncc(Br)cn1	i	i	i	i	nt	nt
NS(=O)(=O)c1ccc(NC(=O)CSc2nc3ccccc3c(=O)n2Cc2ccncc2)cc1	i	i	i	i	nt	nt
CCC[C@H]1[C@@H](OC(=O)NCc2ccc(C)o2)CC[C@@]23CCCN2C(=O)CCC[C@@H]13	i	nt	nt	i	nt	nt
O=C(NC1CCCCN(Cc2ccc(Cl)cc2)C1=O)c1ccc(-c2ccccc2)cc1 (stereo unspecified)	i	nt	nt	i	nt	nt
Cc1ccc(N=Cc2ccccc2O)cc1Cl	15	i	i	i	i	i
NC(=O)C1CCN(C(=S)NCc2ccc3c(c2)OCO3)CC1	15	i	i	i	i	i
CCn1c(=S)[nH]c2cc(Cl)ccc21	i	i	i	i	nt	nt
COc1ccc(C)cc1S(=O)(=O)N1CCN(S(=O)(=O)c2cc(C)ccc2OC)CC1	i	i	i	i	nt	nt
O=C1CCCCC1(c1ccccc1)c1ccccc1	i	i	i	i	nt	nt
COc1ccc(C(=O)/C=C(\C)Nc2ccc(NC(C)=O)cc2)cc1	i	i	i	i	nt	nt
